PRMT1 FP inh = inhibitors of human PRMT1; Q99873; AID 652257; recombinant PRMT1, activity-based probe fluorescence polarization; 370,000 compounds, 1.3% hits; inhibition, % at 2.79 µM;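 active means inhibition above about 21% made by adding two undisclosed values, limit read from the data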
TCR CD3 inh = human TCR-CD3 binding inhibition; inhibition, % at 9.4 µM; AID 651800; 360,000 compounds, 0.37% hits; TAMRA-labeled TCR probe fluorescence, biochemical; in the data active means inhibition above about 19%;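 further: recombinant mutant TCR 2C K166C tagged with TAMRA read by polarization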
mABHD4 FP = inhibitors of mouse ABHD4 | inhibition, % at 8.92 µM | Q8VD66 | AID 720543 | purified mABHD4, FP-Rh probe fluorescence polarization | 370,000 compounds, 0.54% hits;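 active means inhibition exceeding the mean over every tested compound plus 3 SD, cut at about 30% in these data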
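Doses – 8.92 µM, single dose · Material – wild-type mouse ABHD4 protein · Replication – single well per compound (singlicate) · Measure – percent inhibition of probe binding, normalized to plate controls · Schedule – 45 min compound pre-incubation plus 60 min probe step, 25 °C · Detection – fluorescence polarization with parallel and perpendicular emission, 525/598 nm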
HTRA1 inhibitor = blocks human HTRA1 serine peptidase; recombinant HTRA1, FP-rhodamine activity-based probe, fluorescence polarization; inhibition, % at 5.96 µM; Q92743; 340,000 compounds, 0.5% hits; in the data active means inhibition above about 36%
SIAE inh = blocks human sialic acid acetylesterase | inhibition, % at 9.66 µM | SIAE FP-Rh probe binding, fluorescence polarization | Q9HAT2 | 370,000 compounds, 0.69% hits;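 active means inhibition above a cutoff: mean of compounds within the control limits plus 3 SD of those, cut at about 17% in these data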
Target sequence (Q9HAT2 whole entry, looked up): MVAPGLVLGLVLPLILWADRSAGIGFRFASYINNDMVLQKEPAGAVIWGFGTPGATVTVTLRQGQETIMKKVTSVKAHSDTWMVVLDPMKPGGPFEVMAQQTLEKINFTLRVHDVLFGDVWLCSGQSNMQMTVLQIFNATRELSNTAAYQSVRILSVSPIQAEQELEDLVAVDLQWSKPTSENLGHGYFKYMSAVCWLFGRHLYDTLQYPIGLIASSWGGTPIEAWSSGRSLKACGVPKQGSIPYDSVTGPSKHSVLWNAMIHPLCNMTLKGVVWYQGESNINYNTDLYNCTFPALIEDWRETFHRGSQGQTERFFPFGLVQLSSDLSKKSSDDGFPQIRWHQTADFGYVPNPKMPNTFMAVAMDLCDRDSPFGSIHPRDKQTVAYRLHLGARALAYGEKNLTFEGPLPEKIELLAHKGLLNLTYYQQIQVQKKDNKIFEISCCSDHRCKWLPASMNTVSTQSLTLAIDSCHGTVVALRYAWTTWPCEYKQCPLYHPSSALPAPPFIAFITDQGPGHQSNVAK
PRMT1 inh conf = PRMT1 (human) inhibition, FP confirmation; shares compounds with PRMT1 FP inh; recombinant His-PRMT1, activity-based probe fluorescence polarization; inhibition, % at 2.79 µM; 3,300 compounds, 42% hits; AID 687036;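 active means mean inhibition across replicates above the hit cutoff derived for the earlier primary screen, cut at about 22% in these data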
Numbers stand for hits. Shown are actives, neighbours in structure and some others; about 2.5% of the full set was active somewhere.

`Cc1cc2cc(C(c3nnnn3Cc3ccco3)N3CCCCC3)c(=O)[nH]c2cc1C` (stereo not given) gave PRMT1 FP inh 30, TCR CD3 inh inactive, mABHD4 FP inactive, HTRA1 inhibitor inactive, SIAE inh inactive and PRMT1 inh conf inactive.
Nc1ccccc1N1C(=O)c2cccc3cccc(c23)C1=O was read as PRMT1 FP inh inactive, TCR CD3 inh inactive, mABHD4 FP inactive and SIAE inh inactive.
For O=C(CN1CCN(CC(=O)Nc2cccc(F)c2)CC1)Nc1ccc(-c2ccccc2)cc1 the results were PRMT1 FP inh inactive, TCR CD3 inh inactive, mABHD4 FP inactive, HTRA1 inhibitor inactive and SIAE inh inactive.
`O=S(=O)(Nn1c(O)c(C=C2N=c3ccccc3=N2)sc1=S)c1ccccc1` gave PRMT1 FP inh inactive, TCR CD3 inh inactive, mABHD4 FP inactive, HTRA1 inhibitor inactive and SIAE inh inactive.
Screening O=C(Nc1nc2ccccc2s1)c1ccccc1 returned PRMT1 FP inh inactive, TCR CD3 inh inactive, mABHD4 FP inactive, HTRA1 inhibitor inactive and SIAE inh inactive.
For CCOC(=O)CC(=O)CSc1nc(-c2cccnc2)ccc1C#N the results were PRMT1 FP inh 56, TCR CD3 inh inactive, mABHD4 FP inactive, HTRA1 inhibitor inactive, SIAE inh inactive and PRMT1 inh conf inactive.
Screening COc1ccccc1OCC(=O)Nc1nnc(-c2ccco2)s1 returned PRMT1 FP inh 73.0, TCR CD3 inh inactive, mABHD4 FP inactive, HTRA1 inhibitor inactive, SIAE inh inactive and PRMT1 inh conf inactive.
Brc1ccc(C2NCCS2)cc1 (stereo not given) was read as PRMT1 FP inh 32, TCR CD3 inh inactive, mABHD4 FP inactive, HTRA1 inhibitor inactive, SIAE inh inactive and PRMT1 inh conf inactive.
For Cc1ccc(N2C(=O)CC(Sc3ccccc3C(=O)O)C2=O)cc1 (stereo not given) the results were PRMT1 FP inh 86, TCR CD3 inh inactive, mABHD4 FP inactive, HTRA1 inhibitor inactive, SIAE inh inactive and PRMT1 inh conf 24.
For Nc1nc(N)c2[nH]c(=S)[nH]c2n1 the results were PRMT1 FP inh 54, TCR CD3 inh inactive, mABHD4 FP inactive, HTRA1 inhibitor inactive, SIAE inh inactive and PRMT1 inh conf inactive.
`N/C(CC(=O)NC1CCCCC1)=N\OCC(=O)Nc1ccc(Cl)c(Cl)c1` gave PRMT1 FP inh inactive, TCR CD3 inh inactive, mABHD4 FP inactive, HTRA1 inhibitor inactive and SIAE inh inactive.
For Cc1cccc(N2CCN(C(C(=O)NCc3ccccc3)c3ccc(F)cc3)CC2)c1C (stereo not given) the results were PRMT1 FP inh inactive, TCR CD3 inh inactive, mABHD4 FP inactive and SIAE inh inactive.
`Cn1c(SSc2ccc(-c3cccnc3)n2C)ccc1-c1cccnc1` gave PRMT1 FP inh 69, TCR CD3 inh inactive, mABHD4 FP inactive, HTRA1 inhibitor inactive, SIAE inh inactive and PRMT1 inh conf 77.
`COc1ccccc1-n1cc(C(=O)NCC(=O)N2CCN(c3ccccc3)CC2)c2ccccc2c1=O` gave PRMT1 FP inh inactive, TCR CD3 inh inactive, mABHD4 FP inactive, HTRA1 inhibitor inactive and SIAE inh inactive.
For NS(=O)(=O)c1ccc(-c2ccc(/C=N/Nc3ccc(C(=O)O)cc3)o2)cc1 the results were PRMT1 FP inh inactive, TCR CD3 inh inactive, mABHD4 FP inactive, HTRA1 inhibitor inactive and SIAE inh inactive.
O=C(CN1C(=O)NC2(CCOc3ccccc32)C1=O)NCC(F)(F)F (stereo not given) was read as PRMT1 FP inh inactive, TCR CD3 inh inactive, mABHD4 FP inactive, HTRA1 inhibitor inactive and SIAE inh inactive.
For COc1ccc(NC(=S)N(CCC(C)C)C2CCN(C(C)C)CC2)cc1Cl the results were PRMT1 FP inh 54, TCR CD3 inh inactive, mABHD4 FP inactive, HTRA1 inhibitor inactive, SIAE inh inactive and PRMT1 inh conf 55.
`Cc1ccc(NC(=O)CSCc2ccco2)cc1` gave PRMT1 FP inh inactive, TCR CD3 inh inactive, mABHD4 FP inactive, HTRA1 inhibitor inactive and SIAE inh inactive.
O=S(=O)(Nc1ccc(Br)cn1)c1ccc2ccccc2c1 was read as PRMT1 FP inh inactive, TCR CD3 inh inactive, mABHD4 FP inactive, HTRA1 inhibitor inactive and SIAE inh inactive.

High-throughput results deposited in PubChem BioAssay by The Scripps Research Institute Molecular Screening Center.
